Measured values taken from ChEMBL document CHEMBL1122953, “Synthesis and antiarrhythmic and parasympatholytic properties of substituted phenols. 3. Modifications to the linkage region (region 3)” (1985).
Calls of active or inactive are those of the source. No cut-off for these calls is given here.

Columns and labels:
[1] = organism: Canis familiaris; test: Antiarrhythmic activity estimated by using the ouabain intoxicated dog model and the active dose of base in ouabain dog was reported.; assay type: functional, Canis lupus familiaris, Heart
Method in brief: (§1)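 Dogs; ECG lead II recorded. Ouabain given iv as boluses of 40 µg/kg, then 20 µg/kg 30 min later, then 10 µg/kg every 15 min until a stable ventricular arrhythmia (>95% ectopic ventricular complexes) persisted 15 min. Test drug infused iv at 0.5 mg/kg per min until normal sinus rhythm held at least 10 min. Active dose is the mean of experiments ± SEM.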

[2] = organism: Cavia porcellus; test: Parasympatholytic activity and the % inhibition of guinea pig ileum contractile force at 4 mg/L of base was reported.; assay type: functional
Method in brief: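 Isolated guinea pig ileum, electrically stimulated so contraction comes from acetylcholine released by postganglionic parasympathetic nerves. After about 60 min equilibration, tension was measured just before and during the steady-state response to drug at 4 mg/L. Result is % inhibition of contractile force.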

[3] = organism: Canis familiaris; test: Dose at which ouabain dog caused ventricular flutter; assay type: functional, Canis lupus familiaris, Heart; method in brief: as §1
[4] = tested on: Canis familiaris; test: Antiarrhythmic activity estimated by using the ouabain intoxicated dog model and the active dose of base in ouabain dog was reported. at a dose of 10 mg/kg; Not effective; assay type: functional, organism-based; parameters: dose 10 mg/kg; conditions: Canis lupus familiaris, Heart; method in brief: as §1
[5] = organism: Canis familiaris; test: Antiarrhythmic activity estimated by using the ouabain intoxicated dog model and the active dose of base in ouabain dog was reported; Not effective; assay type: functional, organism-based; conditions: Canis lupus familiaris; Heart; method in brief: as §1
[6] = tested on: Canis familiaris; test: Antiarrhythmic activity estimated by using the ouabain intoxicated dog model and the active dose of base in ouabain dog was reported at a dose of 20 mg/kg; Not effective; assay type: functional, organism-based; parameters: dose 20 mg/kg; conditions: Canis lupus familiaris, Heart; method in brief: as §1
[7] = organism: Canis familiaris; test: Dose at which ouabain dog failed to produce normal sinus rhythm; assay type: functional, Canis lupus familiaris; method in brief: as §1

Row | Structure (SMILES) | Dose [1] [mg/kg] | Inhibition [2] [%] | other results
1 | O=C(Nc1ccccc1)Nc1cc(CN2CCCC2)c(O)c(CN2CCCC2)c1 | 3.6 |  | 
2 | CN(C(=O)c1ccccc1)c1cc(CN2CCCC2)c(O)c(CN2CCCC2)c1 | 16.2 | 5 | 
3 | Oc1c(CN2CCCC2)cc(Nc2ncnc3ccccc23)cc1CN1CCCC1 [CHANGROLIN] | 5.5 | 43 | 
4 | O=C(Nc1cc(CN2CCOCC2)c(O)c(CN2CCOCC2)c1)c1ccccc1 | 16.5 |  | 
5 | CCN(CC)CCNC(=O)c1ccc(N)cc1.Cl [PROCAINAMIDE HYDROCHLORIDE] | 29 | 0 | 
6 | Cc1cccc(C)c1NC(=O)c1cc(CN2CCCC2)c(O)c(CN2CCCC2)c1 | 4.5 |  | 
7 | COc1ccc(C(=O)c2cc(CN3CCCC3)c(O)c(CN3CCCC3)c2)cc1 | 4.5 | 12 | 
8 | Cc1ccccc1NC(=O)c1cc(CN2CCCC2)c(O)c(CN2CCCC2)c1 | 2.9 |  | 
9 | O=C(Nc1ccccc1)c1cc(CN2CCCC2)c(O)c(CN2CCCC2)c1 | 2.8 | 31 | 
10 | O=C(c1ccccc1)c1cc(CN2CCCC2)c(O)c(CN2CCCC2)c1 | 2.4 | 9 | 
11 | O=C(Nc1cc(CN2CCCC2)c(O)c(CN2CCCC2)c1)c1ccccc1 | 3.4 |  | 
12 | Cc1cccc(C)c1C(=O)Nc1cc(CN2CCCC2)c(O)c(CN2CCCC2)c1 | 3.2 |  | 
13 | CC(C)N(CCC(C(N)=O)(c1ccccc1)c1ccccn1)C(C)C (configuration not stated) [DISOPYRAMIDE] | 4.4 | 81 | 
14 | O=C(/C=C/c1ccccc1)Nc1cc(CN2CCCC2)c(O)c(CN2CCCC2)c1 | 14 |  | Dose [3]: 8 mg/kg
15 | C=C[C@H]1CN2CC[C@H]1C[C@@H]2[C@@H](O)c1ccnc2ccc(OC)cc12 [QUINIDINE] | 10.5 | 62 | 
16 | Cc1ccccc1C(=O)Nc1cc(CN2CCCC2)c(O)c(CN2CCCC2)c1 | 2.7 |  | 
17 | O=C(c1cc(CN2CCCC2)c(O)c(CN2CCCC2)c1)c1cc(CN2CCCC2)c(O)c(CN2CCCC2)c1 |  |  | DOSE [4]: inactive
18 | Cl.Oc1c(CN2CCCC2)cc(Cc2ccccc2)cc1CN1CCCC1 |  | 14.3 | DOSE [5]: inactive
19 | Cl.Oc1c(CN2CCCC2)cc(OCc2ccccc2)cc1CN1CCCC1 | 2 | 62 | 
20 | O=C(Nc1cc(CN2CCCCC2)c(O)c(CN2CCCCC2)c1)c1ccccc1 | 3 | 33 | 
21 | O=C(Nc1nccs1)c1cc(CN2CCCC2)c(O)c(CN2CCCC2)c1 |  |  | DOSE [6]: inactive
22 | Oc1c(CN2CCCC2)cc(Nc2ccccc2)cc1CN1CCCC1 | 5 |  | Dose [7]: 17.5 mg/kg
23 | O=S(=O)(Nc1cc(CN2CCCC2)c(O)c(CN2CCCC2)c1)c1ccccc1 | 10 |  | 
24 | O=C(c1ccc(Cl)cc1)c1cc(CN2CCCC2)c(O)c(CN2CCCC2)c1 | 4.8 |  | 
